The array DNA melting data of Ke et al. (doi:10.1101/2024.01.08.574731)

Legend:
[1] = folding enthalpy; higher = less favourable; fluorescence melt of hairpins on a sequencing array, two-state fit; settings: sodium 0.088 M
Method in brief: (§1)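 With Cy3 and quencher oligos annealed, library hairpins on a sequenced MiSeq flow cell were imaged for Cy3 fluorescence in 50 mM Na-HEPES pH 8.0, 25 mM NaCl, in 2.5 °C steps up to 60 °C. Melting temperature and folding enthalpy were derived from bootstrapped two-state fits of signals normalised to pre-quench Cy3 and to control constructs. Four replicates were combined by inverse variance, with fitted temperatures raised by 9.35 °C to match UV melts.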

[2] = melting temperature; fluorescence melt of hairpins on a sequencing array, two-state fit, raised by 9.35 °C to match UV melts; settings: sodium 0.088 M
Method in brief: as §1

Sequence | folding enthalpy [1] [kJ/mol] | Tm [2] [°C]
GAGCTAGGAAACTAACTC (((.(((....))).))) | -83.2 | 30.4
GGAATTCCGAAAGGATCC (((..(((....)))))) | -45.8 | 28
GGGTGCCCGAAAGGGCCC (((..(((....)))))) | -48.4 | 55.5
GGTTTCCGAAAGGATACC (((.(((....))).))) | -154 | 50.5
GCTAAGCGAAAGCTTGGC ((.((((....)))).)) | -144 | 62.9
GATGCGGGAAACCGCACC (.(((((....))))).) | -47.2 | 42.9
GATCACGAAAGTGGCATC ((((((....)))..))) | -51.3 | 30.3
GCACGGCGAAAGCAATGC (((..((....))..))) | -64.9 | 39.1
GAAGCCGAAAGGCTTTC ((((((....))).))) | -46.3 | 54.2
GACGGGGGAAACCTCGTC ((((.((....)).)))) | -133 | 55.1
GGGTTTCGAAAGAACCC (((.(((....)))))) | -159 | 51.2
GATCGTTTGCACGATC ((((((....)))))) | -113 | 54.7
GATCTATATATAGATC ((((((....)))))) | -196 | 46.4
GTAACCGAAAGGTGATAC ((((((....)))..))) | -54 | 30.7
GGTATGGGAAACTATACC (((((.(....).))))) | -111 | 41.4
GCCACCGGAAACGGCGAC (.(.(((....))).).) | -59.5 | 34.7
GATCTAAGTATAGATC ((((((....)))))) | -116 | 37.9
GGACGCCGAAAGGCTTCC (((.(((....))).))) | -97.8 | 53.8
GCGGCATTCCGC ((((....)))) | -99.2 | 56.1
GCGGAGTCCGC ((((...)))) | -107 | 52.4
GCGATAGTTCGC ((((....)))) | -91.2 | 50.4
GATCCCGAAAGGGCGATC ((((((....)))..))) | -50.8 | 31.9
GTCAACCGAAAGGTGGAC (((.(((....))).))) | -127 | 56.2
GCGTAAGGAAACTTGTGC ((..(((....)))..)) | -45.4 | 29.7

Sequence | folding enthalpy [1] [kJ/mol] | Tm [2] [°C]
GATCGTCGGCACGATC ((((((....)))))) | -89.5 | 53
GATCCCCTGTGGGATC ((((((....)))))) | -139 | 63
GTCTAACCGAAAGGTGAC (((..(((....)))))) | -73.6 | 42.2
GCAAGCGAAAGCTTGTGC ((((((....)))..))) | -70.9 | 66.7
GATCTGAGCTCAGATC ((((((....)))))) | -216 | 55.6
GCAATACGAAAGTAATGC (((.(((....))).))) | -156 | 47.4
GACCCCGAAAGGGACGTC ((((((....)))..))) | -71.2 | 40.4
GCAAAGCGAAAGCTAGGC ((..(((....)))..)) | -63.1 | 48.3
GCGGATCGAAAGATTCGC (((.(((....))).))) | -192 | 60.8
GTGGCCGAAAGGCTCCAC ((((((....)))..))) | -47.8 | 39
GTATGCTCGAAAGAGTAC (((..(((....)))))) | -44 | 26.7
GGTCCACGAAAGTGTACC (((.(((....))).))) | -90.8 | 50
GTCAACGAAAGTTGCGAC ((((((....)))..))) | -73.9 | 46.6
GAGAATGGAAACATTCTC (((((((....))))))) | -170 | 54.7
GCGGCACTCCGC ((((....)))) | -108 | 57.5
GACGAACGAAAGTTTGTC (((.(((....))).))) | -183 | 54.2
GGGCCCGAAAGGGAGCCC ((((((....)))..))) | -99.6 | 62.3
GCATAGCGAAAGCGACGC ((.(.((....)).).)) | -143 | 63.7
GGGAAGGGAAACCCTCCC ((((.((....)).)))) | -118 | 46.8
GGTGTCGAAAGACGAACC ((((((....)))..))) | -78.5 | 40.9
GCACCCGAAAGGGACTGC ((((((....)))..))) | -66.8 | 40.8
GTACTTGGAAACAAGTAC (((((((....))))))) | -140 | 56
GGATTCGAAAGAATCTCC ((((((....)))..))) | -59.4 | 43.8
GATCCATCAATGGATC ((((((....)))))) | -184 | 52.3

Sequence | folding enthalpy [1] [kJ/mol] | Tm [2] [°C]
GCAGGGCGAAAGCCAGGC ((..(((....)))..)) | -80.9 | 60.1
GTAACAGCGAAAGCTTAC (((..(((....)))))) | -45.4 | 28.6
GCGTTTGAACGC ((((....)))) | -84.9 | 56.7
GAGTAGGGAAACCCACTC ((((.((....)).)))) | -134 | 39.6
GCTTACGAAAGTAGGAGC ((((((....)))..))) | -106 | 35
CGGTGCGGAAACGCTCCG (((.(((....))).))) | -146 | 62
GGGCGAGCGAAAGCTCCC (((..(((....)))))) | -54.9 | 50.5
GCGTTTTACGC ((((...)))) | -96.4 | 60.6
GCCTTATCGAAAGATGGC (((..(((....)))))) | -120 | 42.6
GCGGCGCGAAAGCTCGGC ((.(.((....)).).)) | -72.9 | 44.4
GAAGCACGAAAGTGGTTC (((.(((....))).))) | -132 | 61.3
GATCTAATGTTAGATC ((((((....)))))) | -144 | 40.2
GCTTGCGAAAGCATGAGC ((((((....)))..))) | -95.9 | 52.6
GATCACACAGGTGATC ((((((....)))))) | -185 | 54.5
GTGCTTGGAAACAAACAC (((.(((....))).))) | -121 | 39.1
GACAGCACGAAAGTGGTC (((..(((....)))))) | -57.2 | 36
GCTGACGAAAGTCGGAGC ((((((....)))..))) | -69 | 45.7
GATCTTTTAAAAGATC ((((((....)))))) | -164 | 45.9
GTCAACGAAAGTTAGGAC ((((((....)))..))) | -71.6 | 31.8
GACTGAGCGAAAGCTGTC (((..(((....)))))) | -53.2 | 44.1
GATCCTTAGCAGGATC ((((((....)))))) | -159 | 48.8
GCTGGAGGAAACTCTGGC ((..(((....)))..)) | -117 | 41.6
GTAGGGGGAAACCTCTAC ((((.((....)).)))) | -138 | 44.6
GCACGGCGAAAGCCCCGC ((..(((....)))..)) | -34.9 | 32.2

Sequence | folding enthalpy [1] [kJ/mol] | Tm [2] [°C]
GGAATCTCGAAAGAGTCC (((..(((....)))))) | -77 | 33.2
GATCTTGGCAAGATC ((((((...)))))) | -193 | 48.2
GATCTCTGTCGAGATC ((((((....)))))) | -156 | 51.8
GAAACACGAAAGTGATTC (((.(((....))).))) | -124 | 45.5
GCTGCTGCGAAAGCAAGC (((..(((....)))))) | -49 | 54.1
GACTGCGAAAGCAAGTC ((((((....))).))) | -89.2 | 56.1
GATCGACATTCGATC ((((((...)))))) | -151 | 49.9
GATCTTGGCAAAGATC ((((((....)))))) | -163 | 53.2
GCTTGCGAAAGCACAAGC ((((((....)))..))) | -67.4 | 45.3
GTACAGCGAAAGCTATAC (((.(((....))).))) | -75.3 | 36.9
GATCTCTCAGGAGATC ((((((....)))))) | -201 | 54.2
GCCATCTCGAAAGAGGGC (((..(((....)))))) | -147 | 48.9
CTGAAGAAATTCAG (((((....))))) | -52.5 | 33.4
CGAAGCCGGAAACGGTCG (((..(((....)))))) | -52.7 | 37.8
GCCCAGCGAAAGCTGCGC ((.((((....)))).)) | -71.5 | 59
GTCCCTGCGAAAGCAGAC (((..(((....)))))) | -30.9 | 32.2
GCAAAGCGAAAGCCTAGC ((.(.((....)).).)) | -32.8 | 30.2
GATCGAGTTATCGATC ((((((....)))))) | -174 | 58.6
GCAGGGCGAAAGCAGTGC (((..((....))..))) | -76.4 | 56.7
GCCCTGCGAAAGCTGTGC ((.(.((....)).).)) | -65.8 | 38.9
GATCCTACGCAGGATC ((((((....)))))) | -146 | 51.1
